Assay outcomes (PubChem BioAssay)
Yeast growth inh – reduces growth of yeast BB579 in restrictive medium. S. cerevisiae BB579 growth, OD615, 48 h. inhibition, % at 10 µM. hit rate 0.51% among 140,000. AID 804;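 active = inhibition above a set limit, 3 SD over the mean compound inhibition, cut at about 44% in these data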
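controls = amphotericin B 10 µg/mL, positive | assay system = DeaD yeast strain BB579 | schedule = 48 h compound exposure at 30 °C after 4 h preincubation | detection = OD615 turbidity measurement | medium = restrictive CSMM-D medium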
Yeast lifespan up – extends the lifespan of yeast; S. cerevisiae growth with nicotinamide, OD615; deaD strain in restrictive glucose medium; inhibition of the nicotinamide effect, % at 10 µM; hit rate 0.68% among 130,000; AID 775;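 active = inhibition above a set limit, placed 3 SD over the median of all compounds, cut at about 26% in these data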;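 also: 0% = nicotinamide-treated wells and 100% = cells grown without nicotinamide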
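Test system – modified budding yeast, DeaD strain · Compound – single dose 10 µM compound, 0.25% DMSO · Times – culture preincubation 4 h, compound exposure 48 h, both 30 °C · Detection – optical density (absorbance) at 615 nm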
S1P3 antagonist – S1P3 (human) receptor antagonism; Q99500; CHO S1P3 NFAT-BLA reporter, FRET fluorescence, antagonist mode; inhibition, % at 4.98 µM; hit rate 0.27% among 170,000;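 active = inhibition above the plate cutoff, the mean inhibition of test wells on that plate plus 3 SD, cut at about 28% in these data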;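 also: cells challenged with S1P at its EC80 of 0.8 µM; blue over green emission ratio from cleaved BLA substrate after 4 h stimulation; 0% = S1P-stimulated wells and 100% = unstimulated DMSO-only wells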
Target sequence (Q99500 whole entry, looked up): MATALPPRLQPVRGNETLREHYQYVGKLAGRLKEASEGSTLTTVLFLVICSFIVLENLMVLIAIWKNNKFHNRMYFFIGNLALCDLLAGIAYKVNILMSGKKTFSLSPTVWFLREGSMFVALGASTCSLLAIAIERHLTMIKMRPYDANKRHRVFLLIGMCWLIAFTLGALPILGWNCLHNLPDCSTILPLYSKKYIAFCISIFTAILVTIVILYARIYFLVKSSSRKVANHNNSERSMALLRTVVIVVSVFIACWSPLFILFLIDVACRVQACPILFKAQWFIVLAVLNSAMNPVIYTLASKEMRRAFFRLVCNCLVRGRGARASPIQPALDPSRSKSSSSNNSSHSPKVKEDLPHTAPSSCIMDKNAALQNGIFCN
* = called active by the depositor; · = not tested or not shown. Only some compounds are listed: those with a hit (about 0.98% of all), similar ones and a draw of the others.

SMILES | Yeast growth inh | Yeast lifespan up | S1P3 antagonist
CCc1ccc(NCCC(=O)c2ccc(Br)cc2)cc1 | -12 | -13 | ·
C=CCNC(=S)NNC(=O)COc1ccc2cc(Br)ccc2c1 | · | · | -12
O=C(Nc1ncccn1)c1cc(-c2ccc(F)cc2)nc2ccccc12 | · | · | -19
Cc1cccc(OCCCCc2c(C)n[nH]c2C)c1C | 69* | -19 | -2
Cc1cccc(NC(=O)c2c(O)c3cccc4c3n(c2=O)CCC4)n1 | -72 | 74* | -48
Oc1ccc(F)c2cccnc12 | · | · | -9
CCCCCCSc1nc(O)c(C2OC(=O)c3c2ccc(OC)c3OC)c(=O)n1-c1ccccc1 (stereo unspecified) | -26 | 2 | ·
Cc1ccc(N2NC(C)(c3cccs3)NC2=S)cc1 (stereo unspecified) | 98* | -10 | 7
COc1ccc2cc(C(=O)O)ccc2c1 | 84* | -29 | ·
CC(C)CCN1NC2(CCCC(C)C2)NC1=S (stereo unspecified) | · | · | 10
CCc1ccccc1NC(=O)CSc1nc2c(c(-c3ccco3)c1C#N)CCCC2 | -80 | -3 | -14
CCc1cc(-c2n[nH]c(C)c2Oc2ccc(C(C)C)cc2)c(O)cc1O | 90* | -14 | ·
COc1ccccc1-c1nc2ccccc2nc1-c1ccccc1OC | -22 | 4 | -13
Cc1ccc(C(=O)Nc2cccc(C(=O)NCc3ccco3)c2)cc1 | -29 | -17 | 67*
CC(C)(C)NC(=O)CN(CCc1ccccc1)C(=O)c1csnn1 | · | · | -4
CO/N=C/c1ccc(Sc2ccccc2)c([N+](=O)[O-])c1 | -28 | -10 | ·
Cc1noc(C)c1CS(=O)(=O)c1ccc(Br)cc1 | 1 | 56* | ·
CN(C(=O)CSc1nnc(-c2ccncc2)n1C)C1CCS(=O)(=O)C1 (stereo unspecified) | -40 | -6 | ·
CCC(=O)OCCNc1cc(Sc2nc3ccccc3s2)c2nonc2c1[N+](=O)[O-] | -30 | 32* | ·
NC(=O)c1sc2nc(N3CCCCC3)c3c(c2c1N)CCCC3 | -22 | -6 | 3
CC1CC(C)(C)CC2(C1)NC(=O)N(CC(=O)NCC(c1ccco1)N1CCCCC1)C2=O (stereo unspecified) | -14 | -9 | -15
CCOc1cc(/C=N/Nc2nc(Nc3ccccc3)nc(N3CCCCC3)n2)ccc1OCC(=O)O | · | · | -4
Cc1ccc(S(=O)(=O)Cc2c(C)noc2C)cc1 | -52 | -7 | ·
CCCCCCCOC(=O)C[N+](C)(C)CCOC1CC2CCC1(C)C2(C)C (stereo unspecified) | 100* | -12 | 9
CCOC(=O)Cc1c(Sc2ccccc2)c2cc(C)ccc2n1C | 0 | 2 | 14
SMILES | Yeast growth inh | Yeast lifespan up | S1P3 antagonist
Cc1ccc(/C=C/C(=O)c2ccccc2O)cc1 | · | · | -12
Cc1nc2c(F)c(F)c(C(F)(F)F)c(F)c2[nH]1 | 57* | -16 | 0
CCc1[nH]nc2c1C(c1ccc(Br)s1)C(C#N)=C(N)O2 (stereo unspecified) | -26 | 58* | ·
CCCNC(=O)OC[C@H]1O[C@H](CCO/N=C/C[C@@H]2C=C[C@H](OC(C)=O)[C@@H](COC(C)=O)O2)C=C[C@@H]1Oc1ccc(OC)cc1 | -22 | -3 | -7
CC(=O)Nc1ccc(S(=O)(=O)Nc2cccc(-c3nc4ccccc4o3)c2)cc1 | -5 | -6 | ·
CN1CCC(OC(=O)C23CCC(C)(C(=O)O2)C3(C)C)CC1 (stereo unspecified) | -34 | -5 | -11
COc1ccc(-c2cc(=O)n(-c3nc4ccccc4[nH]3)[nH]2)cc1 | 96* | -25 | -9
COc1ccccc1NC(=O)Cc1noc(CSc2cc(C)c3ccccc3n2)n1 | -52 | -26 | 22
CCOCCn1c(SCCCc2ccccc2)nc2c1c(=O)[nH]c(=O)n2C | -25 | -5 | ·
CCSc1nnc(NC(=O)c2cccc(S(=O)(=O)N(C)c3ccc(C)cc3)c2)s1 | -17 | 17 | 0
CC(c1ccccc1)N1C(=O)NC(NC(=O)C(C)(C)C)(C(F)(F)F)C1=O (stereo unspecified) | -12 | -1 | -18
Cc1nc2ccc(NC(=O)c3cc([N+](=O)[O-])cc([N+](=O)[O-])c3Cl)cc2s1 | 89* | -11 | -1
CCOC(=O)C1=C(C)Nc2nc(=S)[nH]n2C1c1ccc(Cl)cc1 (stereo unspecified) | -50 | 62* | ·
CC(C)CC(=O)/C(=C\c1ccc(Cl)cc1Cl)n1cncn1 | 61* | -3 | -16
Cn1c(/C=C/c2ccc([N+](=O)[O-])o2)nc2ccccc2c1=O | 82* | 3 | ·
C(=N\n1cnnc1)/c1cccn1-c1ccccc1 | -1 | -10 | ·
COc1cc(OC)cc(C(=O)N[C@H](C(=O)Nc2nc(-c3cc(OC)ccc3OC)cs2)C(C)C)c1 | · | · | -13
O=C(CCc1ccccc1)NCCCN1CCOCC1 | 6 | 66* | 6
O=S(=O)(Nc1nc2ccccc2nc1Cl)c1ccc2ccccc2c1 | -31 | 41* | -9
C=C(C)COc1ccc(-c2[nH]ncc2Oc2ccccc2OCC)c(O)c1 | -5 | -15 | -24
Cc1ccc(O)c(C(CC(=O)NCc2cccnc2)c2ccccc2)c1 (stereo unspecified) | · | · | -21
O=C(CN1C(=O)CSc2ccccc21)Nc1ccc2c(c1)OCCO2 | -39 | -13 | ·
